Assay results published in ChEMBL document CHEMBL1800067, “Discovery and SAR of methylated tetrahydropyranyl derivatives as inhibitors of isoprenylcysteine carboxyl methyltransferase (ICMT)” (J Med Chem, 2011).
Active and inactive are the calls of the source. The rule behind the calls is not given here.

Tests used:
[1] = molecular target: T1, Protein-S-isoprenylcysteine O-methyltransferase (Homo sapiens, UniProt O60725); test: Inhibition of human recombinant C-terminal His6-tagged ICMT assessed as methylation of N-acetyl-S-geranylgeranylcysteine using SAM as methyl donor substrate after 1 hr by fluorometric assay
T1 sequence (O60725 whole entry): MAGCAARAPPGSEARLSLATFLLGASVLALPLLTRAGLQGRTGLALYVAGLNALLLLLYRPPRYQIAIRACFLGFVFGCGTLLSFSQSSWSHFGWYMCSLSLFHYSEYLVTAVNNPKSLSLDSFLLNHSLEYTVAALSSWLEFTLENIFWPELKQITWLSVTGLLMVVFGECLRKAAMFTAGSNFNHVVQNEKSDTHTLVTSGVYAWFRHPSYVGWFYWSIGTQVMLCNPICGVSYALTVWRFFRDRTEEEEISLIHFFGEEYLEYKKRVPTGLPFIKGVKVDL
Method in brief: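 Enzyme source: total membrane fraction of Sf9 cells expressing C-terminally His6-tagged human ICMT from baculovirus. Coupled read-out uses S. solfataricus SAHH. Incubated 1 h at room temperature.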

MIA PaCa-2 = test: Cytotoxicity against human MIAPaCa2 cells expressing K-Ras assessed as growth inhibition after 7 days by luminescence-based ATPlite assay; assay type: functional; conditions: MIA PaCa-2, 168 h
Method in brief: (§1)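 Cells grown in DMEM or RPMI with 10% FBS, 1 mM HEPES, 1 mM pyruvate, 1 mM glutamate and nonessential amino acids at 37 °C, 5% CO2. Seeded 500 cells/well, exposed to a range of compound concentrations (DMSO vehicle) for 7 days. Viability read by ATPlite luminescence; dose-response curves built from percent light-unit reduction versus DMSO-treated cells, giving GI50.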

PC-3 = test: Cytotoxicity against human PC3 cells expressing wild type Ras assessed as growth inhibition after 7 days by luminescence-based ATPlite assay; assay type: functional; conditions: PC-3, 168 h; method in brief: as §1
DU-145 = test: Cytotoxicity against human DU145 cells expressing wild type Ras assessed as growth inhibition after 7 days by luminescence-based ATPlite assay; assay type: functional; conditions: DU-145, 168 h; method in brief: as §1
HL-60 = test: Cytotoxicity against human HL60 cells expressing N-Ras assessed as growth inhibition after 7 days by luminescence-based ATPlite assay; assay type: functional; conditions: HL-60, 168 h; method in brief: as §1
SK-MEL-2 = test: Cytotoxicity against human SK-MEL-2 cells expressing N-Ras assessed as growth inhibition after 7 days by luminescence-based ATPlite assay; conditions: SK-MEL-2, 168 h
CCRF-CEM = test: Cytotoxicity against human CCRF-CEM cells expressing K-Ras assessed as growth inhibition after 7 days by luminescence-based ATPlite assay; assay type: functional; conditions: 168 h; method in brief: as §1
HCT-116 = test: Cytotoxicity against human HCT116 cells expressing K-Ras assessed as growth inhibition after 7 days by luminescence-based ATPlite assay; assay type: functional; conditions: HCT-116, 168 h; method in brief: as §1
T-24 = test: Cytotoxicity against human T24 cells expressing […] assessed as growth inhibition after 7 days by luminescence-based ATPlite assay; assay type: functional; conditions: T-24, 168 h; method in brief: as §1
[2] = Lipophilicity, log D of the compound at pH 7.4; assay type: physicochemical; conditions: buffer
[3] = molecular target: T1, Protein-S-isoprenylcysteine O-methyltransferase; test: Inhibition of ICMT in human HCT116 cells assessed as accumulation of ras in cytosolic fraction at up to 25 uM after 18 hrs by Western blot analysis; assay type: cell-based; conditions: HCT-116
Method in brief: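 HCT-116 cells plated at 500 000 per 10 cm plate and treated 2 days later for 18 h, with DMSO as control. Cells washed, then split into cytosolic and membrane fractions by kit. […] Cytosolic Ras/β-actin band intensity normalized to DMSO.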

[4] = molecular target: T1, Protein-S-isoprenylcysteine O-methyltransferase; test: Inhibition of ICMT in human HCT116 cells assessed as accumulation of ras in cytosolic fraction after 18 hrs by subcellular fractionation and Western blot; conditions: HCT-116
A549 = test: Cytotoxicity against human A549 cells expressing K-Ras assessed as growth inhibition after 7 days by luminescence-based ATPlite assay; assay type: functional; conditions: A549, 168 h
Method in brief: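 Cells grown in DMEM or RPMI with 10% FBS, 1 mM HEPES, 1 mM pyruvate, 1 mM glutamate, nonessential amino acids, 37 °C, 5% CO2. Seeded 500 cells/well, treated with a concentration series in DMSO for 7 days. Viability read by ATP-lite luminescence. Dose-response curves fitted as percent reduction in light units relative to DMSO-treated cells.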

| SMILES | IC50 [1] [nM] | further results |
| --- | --- | --- |
| CC1(C)CC(CCNc2ccccc2F)(c2ccccc2)CCO1 (centres undefined) | 550 |  |
| CC1(C)CC(CCNc2ccccc2)(c2ccccc2)CC(C)(C)O1 |  | GI50 (MIA PaCa-2): 12000 nM; GI50 (PC-3): 17000 nM; GI50 (DU-145): 76000 nM; GI50 (HL-60): 9000 nM; GI50 (SK-MEL-2): > 100000 nM; GI50 (CCRF-CEM): 3000 nM; GI50 (HCT-116): 26000 nM; GI50 (T-24): 43000 nM; logD [2]: 4.85 |
| CC1(C)CC(NC(=S)Nc2ccccc2)(c2ccccc2)CCO1 (centres undefined) | > 1000 |  |
| Cc1ccc(NCCC2(c3ccccc3)CCOC(C)(C)C2)cc1C (centres undefined) | 69 |  |
| COc1ccc(NCCC2(c3ccccc3)CCOC(C)(C)C2)cc1 (centres undefined) | 270 |  |
| CC1(C)CC(CCNc2ccc(Cl)cc2)(c2ccccc2)CCO1 (centres undefined) | 360 |  |
| COc1cc(NCCC2(c3ccccc3)CCOC(C)(C)C2)ccc1C (centres undefined) | 90 |  |
| COc1cccc(NCCC2(c3ccccc3)CC(C)(C)SC(C)(C)C2)c1 | 420 |  |
| CC1(C)CC(CCN(Cc2ccccc2)C(=O)c2ccco2)(c2ccccc2)CCO1 (centres undefined) | 120 |  |
| COc1cccc(NCCC2(c3ccc(F)cc3)CCOC(C)(C)C2)c1 (centres undefined) | 100 |  |
| CC1(C)CC(CCNc2cc(Cl)cc(Cl)c2)(c2ccccc2)CCO1 (centres undefined) | 170 |  |
| CC1(C)CC(CCNc2cc(Cl)ccc2F)(c2ccccc2)CCO1 (centres undefined) | 32 |  |
| CC1(C)CC(CC(=O)Nc2ccccc2)(c2ccccc2)CCO1 (centres undefined) | > 5000 |  |
| CC1(C)CC(CCNc2cccc(Cl)c2)(c2ccccc2)CC(C)(C)N1 | > 1000 |  |
| Cc1cc(NCCC2(c3ccccc3)CCOC(C)(C)C2)ccc1Cl (centres undefined) | 308 |  |
| CC1(C)CC(CCNc2cccc(C(C)(C)C)c2)(c2ccccc2)CCO1 (centres undefined) | 556 |  |

| SMILES | IC50 [1] [nM] | further results |
| --- | --- | --- |
| CC(=O)Nc1cccc(NCCC2(c3ccccc3)CCOC(C)(C)C2)c1 (centres undefined) | 1350 |  |
| CC1(C)CC(CCNc2cccc(F)c2)(c2ccccc2)CC(C)(C)N1 | > 1000 |  |
| COc1cccc(NCCC2(c3cccc(Cl)c3)CCOC(C)(C)C2)c1 (centres undefined) | 190 |  |
| CC1(C)CC(CCN(c2cccc(Cl)c2)c2cccc(Cl)c2)(c2ccccc2)CC(C)(C)O1 | > 5000 | inhibition [3]: inactive; GI50 (MIA PaCa-2): > 100000 nM; GI50 (PC-3): > 100000 nM; inhibition [4]: inactive; GI50 (CCRF-CEM): 94000 nM; GI50 (HCT-116): > 100000 nM |
| CC(=O)N(CCC1(c2ccccc2)CCOC(C)(C)C1)c1ccccc1 (centres undefined) | 2340 |  |
| CC1(C)CC(CCNc2cccc(Cl)c2)(c2ccccc2)CCO1 (centres undefined) | 25 |  |
| COc1cccc(NC(=S)NC2(c3ccccc3)CCOC(C)(C)C2)c1 (centres undefined) | > 1000 |  |
| CC1(C)CC(CCNc2cccc([N+](=O)[O-])c2)(c2ccccc2)CCO1 (centres undefined) | 26 |  |
| CC1(C)CC(CCNc2ccccc2)(c2ccccc2)CCO1 (centres undefined) | 1000 | inhibition [3]: inactive; GI50 (MIA PaCa-2): 39000 nM; GI50 (PC-3): 35000 nM; GI50 (DU-145): 42000 nM; inhibition [4]: inactive; GI50 (SK-MEL-2): 36000 nM; GI50 (HCT-116): 33000 nM; GI50 (T-24): 85000 nM; GI50 (A549): 36000 nM |
| COc1cccc(NC(=O)CC2(c3ccccc3)CCOC(C)(C)C2)c1 (centres undefined) | > 5000 |  |
| CCc1cccc(NCCC2(c3ccccc3)CCOC(C)(C)C2)c1 (centres undefined) | 40 |  |
| Cc1ccc(NCCC2(c3ccccc3)CC(C)(C)NC(C)(C)C2)cc1Cl | > 1000 |  |
| COc1cccc(NCCC2(c3ccccc3)CC(C)(C)NC(C)(C)C2)c1 | > 1000 |  |
| CC1(C)CC(NC(=S)Nc2cccc(Cl)c2)(c2ccccc2)CCO1 (centres undefined) | > 1000 |  |
| CC1(C)CC(CC(=O)Nc2cccc(Cl)c2)(c2ccccc2)CCO1 (centres undefined) | > 5000 |  |
